# PGC1a acetyl up = raises PGC1a acetylation signal in U2OS cells | activation, % at 15.6 µM | 0.21% of 350,000 active | U2OS PGC1a acetylation AlphaScreen, overnight;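 active = every replicate reaching activation of at least 50%, whatever the mean replicate activation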;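 also: hits raise the AlphaScreen acetylation signal above neutral controls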
#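 System: Flag-PGC1a/GCN5 U2OS cells | Quantity: 7000 cells/well | Times: Overnight compound treatment, 37 °C | Measured by: AlphaScreen proximity luminescence, anti-acetyl-lysine antibody | Dosing: One concentration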
# Hep G6PC suppr = hepatocyte G6PC expression change via PGC-1a acetylation activation; shares compounds with PGC1a acetyl up; primary mouse hepatocytes, G6PC mRNA qPCR, forskolin; G6PC suppression (normalized activity, % of positive control; higher = more suppression), % at 26 µM; 240 tested, under 10 active; AID 743463;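 active = dose curves showing G6PC suppression whose half-maximal dose is at most twice the top valid dose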;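 also: G6PC expression relative to GAPDH housekeeping gene as delta delta Ct; 0% = median of neutral control wells and 100% = median of positive control wells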
# Hep PCK1 suppr = PGC-1a acetylation activators affecting PCK1 expression in hepatocytes; shares compounds with PGC1a acetyl up; primary mouse hepatocytes, PCK1 mRNA qPCR, forskolin-stimulated; PCK1 expression decrease, unspecified at 26 µM; 230 tested, under 10 active;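 active = compounds lowering PCK1 expression whose fitted half-maximal concentration is at most twice the top tested dose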;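 also: values are delta delta Ct of PCK1 relative to GAPDH; higher delta delta Ct means lower PCK1 expression so positive values indicate hits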
# PGC1a hep suppr = PGC-1a acetylation activator altering hepatocyte PGC-1a expression; shares compounds with PGC1a acetyl up; primary mouse hepatocytes, PGC-1a mRNA qPCR, forskolin; top dose 26 µM; max activity (PGC-1a expression decrease), %; 240 tested, under 10 active; AID 743467;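 active = compound lowering PGC-1a expression with fitted half-maximal concentration at most twice its top tested dose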;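 also: 0% = neutral control wells median and 100% = positive control wells median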
# An asterisk follows results filed as active; ? = inconclusive; [ ] = another dose, or the depositor's remark. The list is a sample of the results.
SMILES,PGC1a acetyl up,others
CN(C)CCNc1oc(COc2ccc(-c3ccccc3)cc2)nc1C#N,-58.5,
COc1ccc(OC)c(CNS(=O)(=O)c2cc(-c3cc(C)no3)ccc2OC)c1,-51.1,
CC(C)NC(=O)N(C)C[C@H]1OCc2cnnn2CCCC(=O)N([C@@H](C)CO)C[C@H]1C,-41.5,
C[C@@H]1CN([C@@H](C)CO)C(=O)c2c(c3ccccc3n2C)-c2ccccc2CO[C@@H]1CN(C)C(=O)c1ccc(F)cc1,117.0*,Hep G6PC suppr=35.0;Hep PCK1 suppr=151;PGC1a hep suppr=207.0
O=C(C/C=N/OCc1c(Cl)cccc1Cl)c1cnc(-c2ccccc2)s1,-47.1,
COc1ccccc1-c1ccc2c(c1)O[C@@H](CN(C)Cc1ccc3c(c1)OCO3)[C@@H](C)CN([C@@H](C)CO)S2(=O)=O,64.9*,Hep G6PC suppr=552.5;Hep PCK1 suppr=110;PGC1a hep suppr=54.2
CCCN(CCC)CCNC(=O)c1cc2c(=O)n(CC)c3ccccc3c2s1,-43.0,
COc1cccc(-c2cc(C(=O)NCCCn3ccnc3)no2)c1,80.2*,
CCOC(=O)c1oc2ccc(S(=O)(=O)N3CCC(C)CC3)cc2c1C,-43.2,
CC(/C=N/NC(=O)c1cc(-c2ccc(Cl)cc2)nc2ccccc12)=C\c1ccco1,-52.7,
C=CS(=O)(=O)N(Cc1ccc(Cl)c(Cl)c1)C[C@@H](O)CO,65.4*,
c1ccc(Sc2ccccn2)cc1,-75.8,
C[C@H]1CN([C@@H](C)CO)C(=O)c2cc(C#Cc3ccccc3)cnc2O[C@@H]1CN(C)C(=O)c1ccccc1F,-45.9,
COc1ccccc1/C=C(/C(=O)OCC(=O)NCc1ccccc1)c1ccccc1,-91.9,
CC1=C(Cl)C2=NS(=O)(=O)CCN2C=C1Cl,-47.5,
COc1ccc(C2CC(=O)N(C)c3ccccc3S2)cc1 (configuration not stated),-41.1,Hep G6PC suppr=39.2;Hep PCK1 suppr=44.5;PGC1a hep suppr=57.1
Cc1c(OCc2ccc(C(=O)O)cc2)ccc2c(-c3ccccc3)cc(=O)oc12,-44.0,Hep G6PC suppr=24.0;Hep PCK1 suppr=44.9;PGC1a hep suppr=54.1
O=C(c1ccco1)N1CCN(c2nnc(-c3ccccc3)c3ccccc23)CC1,?,Hep G6PC suppr=43.1;Hep PCK1 suppr=17.8;PGC1a hep suppr=?
COc1cccc(N(CC(=O)N2CCN(Cc3ccccc3)CC2)S(C)(=O)=O)c1,-45.7,
CC1=C(C(N)=O)C(c2cccnc2)n2nc(-c3cccc(Cl)c3)nc2N1 (configuration not stated),93.3*,Hep G6PC suppr=15.4;Hep PCK1 suppr=30;PGC1a hep suppr=91.1
O=C(Cc1ccc(Cl)cc1)c1c[nH]c(C(=O)NCc2cccnc2)c1,64.6*,Hep G6PC suppr=127.0;Hep PCK1 suppr=233;PGC1a hep suppr=51.6
Cc1ccc2c(CN(Cc3ccccc3)Cc3ccccc3)cc(=O)oc2c1,?,Hep PCK1 suppr=62;PGC1a hep suppr=75.4
CCC(CC)C(=O)c1c[nH]c(C(=O)NCc2ccccc2)c1,?,Hep G6PC suppr=-46.5;Hep PCK1 suppr=-8.76;PGC1a hep suppr=37.0
COc1ccc(CN(CCC(C)C)S(=O)(=O)c2ccccc2Br)cc1,74.0*,Hep PCK1 suppr=50.8;PGC1a hep suppr=99.4
C[C@@H]1CN([C@@H](C)CO)C(=O)c2cc(NS(C)(=O)=O)ccc2O[C@@H](C)CCCCO[C@H]1CN(C)C(=O)Nc1ccc(F)cc1,-47.8,
SMILES,PGC1a acetyl up,others
CC(C)(C)C1CCC(CN2C(Nc3ccccc3)=NC[C@@H]2Cc2ccccc2)CC1 (some centres not stated),-87.6,
C[C@@H]1CN([C@H](C)CO)C(=O)c2c(c3ccccc3n2C)-c2ccccc2CO[C@@H]1CN(C)C(=O)[C@H](C)c1ccccc1,132.5*,Hep G6PC suppr=20.2;Hep PCK1 suppr=39.8;PGC1a hep suppr=91.0
COC(=O)C(=Cc1ccc(OCc2ccc([N+](=O)[O-])cc2)c(OC)c1)C(=O)OC,-16.8,
O=C(C[C@@H]1C[C@@H]2c3cc(NC(=O)Nc4ccccc4F)ccc3O[C@@H]2[C@H](CO)O1)NCc1ccc(Oc2ccccc2)cc1,-41.5,
CCCC(=O)Nc1ccc(C(=O)N/N=C/c2cccnc2)cc1,68.7*,
CCOC(=O)c1ccc(NC(=O)N2CCc3ccccc3C2)cc1,?,Hep G6PC suppr=25.3[8 µM];Hep PCK1 suppr=22.4;PGC1a hep suppr=116.8
CCOC(=O)c1ccc(N2C(=O)C=CC2=O)cc1,-45.7,
Cc1cc(F)cc(-c2cc(C(=O)NCc3ccccc3)[nH]n2)c1,-41.3,
O=C(Nc1ccc(F)cc1)c1ccccc1,-52.1,
C[C@@H]1CN([C@H](C)CO)C(=O)c2cc(NS(=O)(=O)c3ccc(F)cc3)ccc2O[C@H]1CN(C)Cc1ccc(C(F)(F)F)cc1,-55.7,
COc1ccccc1Oc1ccc2c(c1)C(=O)N(c1ccc(C)cc1)C2=O,-103.7,
O=C1C=CC2(C=C1)O[C@H](Cc1ccccc1)[C@@H](Cc1ccccc1)O2,-40.8,
CCOc1ccc(Nc2ncnc3ccc([N+](=O)[O-])cc23)cc1,-49.6,
CC1C(=O)C(C)(C)C(=O)OC1c1ccccc1 (configuration not stated),-49.0,
